High-throughput results (PubChem BioAssay)
A selection: hits, their analogues and other compounds. The true share with any hit is near 2.1%.
ASAP1 GAP inh: inhibitors of human ASAP1 ArfGAP activity, primary screen, biochemical, fluorescence polarization; Arf-GAP with SH3 domain, ANK repeat and PH domain-containing protein 1 (Homo sapiens), …; ASAP1-stimulated ARF1 GTP hydrolysis, GDP FP detection; inhibition, % at 16.5 µM; 0.19% of 360,000 active; in the data active = inhibition above about 25%;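 also: 0% = vehicle with enzyme and substrate and 100% = no enzyme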
APOBEC3A inh: APOBEC3A ssDNA deaminase inhibitors, primary screen, selectivity assay for APOBEC3G inhibitor project, biochemical, FAM/TAMRA oligo cleavage fluorescence; AID 493011, 2011; DNA dC->dU-editing enzyme APOBEC-3A (Homo sapiens), P31941; 0.41% of 330,000 active; inhibition, % at 20 µM; recombinant A3A, FAM/TAMRA ssDNA deamination fluorescence;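 active = at least 40% inhibition at 20 µM here, with at most 30% in a related deaminase screen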;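 also: plate controls were A3A with DMSO for no effect and wells lacking A3A enzyme for full effect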
Target sequence (P31941 whole entry, looked up): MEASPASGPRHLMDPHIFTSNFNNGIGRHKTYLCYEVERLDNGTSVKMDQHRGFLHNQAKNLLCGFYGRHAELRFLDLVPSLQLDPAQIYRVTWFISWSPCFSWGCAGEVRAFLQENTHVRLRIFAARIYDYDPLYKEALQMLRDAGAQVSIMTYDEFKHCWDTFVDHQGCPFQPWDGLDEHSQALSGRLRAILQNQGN
ARFGAP1 inhibitor: inhibitors of rat ARFGAP1 GAP activity, primary screen, biochemical, fluorescence polarization, GDP tracer | inhibition, % at 16.5 µM | AID 651572, 2012 | Arfgap1-stimulated ARF1 GTP hydrolysis, GDP FP detection | 0.26% of 360,000 active;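 active = inhibition above a per-plate limit, mean inhibition of low control wells plus 3 SD, cut at about 25% in these data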;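 also: 0% = DMSO wells with enzyme and 100% = wells lacking Arfgap1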
Target sequence (Q62848 1-136 limits assumed): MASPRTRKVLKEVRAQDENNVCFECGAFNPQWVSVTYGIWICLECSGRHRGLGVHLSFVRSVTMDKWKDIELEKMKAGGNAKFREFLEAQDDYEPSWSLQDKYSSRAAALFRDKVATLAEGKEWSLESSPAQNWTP
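Assay system: purified rat His6-Arfgap1 residues 1-136 (GAP domain); Reagent: human Δ17 ARF1 bound to GTP; Dosing: 16.5 µM single point, 1.26% DMSO; Times: GTP hydrolysis reaction 2 h at 25 °C; Signal: FP, GDP Alexa 633 tracer displaced from anti-GDP antibody, 620/688 nm; Measure: % inhibition from polarization.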
Mot1-301 SUMO: yeast Mot1-301 growth rescue at high temperature, primary screen, SUMOylation pathway inhibitor project, S. cerevisiae, ATP luminescence, 38.5C; 1% of 320,000 active; growth rescue, % at 18.8 µM; S. cerevisiae Mot1-301 growth rescue; percent above DMSO median, 100 means doubled;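 active = every valid replicate shows activation above 250% relative to neutral control wells; inactive = the rest, any valid replicate at or below 250%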;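 also: OY570 slx delta 5 strain wells were the positive control but not used for scaling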
APOBEC3G inh: APOBEC3G DNA deaminase inhibitors, primary screen, biochemical, fluorescence, single-stranded DNA substrate, uHTS; recombinant A3G, ssDNA deamination FAM/TAMRA fluorescence; 0.28% of 330,000 active; inhibition, % at 20 µM; DNA dC->dU-editing enzyme APOBEC-3G (Homo sapiens), Q9HC16;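 active = inhibition of at least 40% at 20 µM, with no more than 30% in the related APOBEC3A deaminase screen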;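 also: plate controls were DMSO wells with A3G for no effect and wells lacking A3G enzyme for full effect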
Statin myotox sup: suppressors of statin myotoxicity in C2C12 myotubes, primary screen, cell-based, single point, plate reader; 0.78% of 330,000 active; rescue of ATP level, % at 7.49 µM; AID 602340, 2012; C2C12 myotubes + simvastatin, ATP luminescence, 48 h; scaled: DMSO 0, geranylgeraniol control 100;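 active = mean ATP rescue above about 67%, or every replicate alone reaching that limit, limit read from the data, passing the limit was not always enough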;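 also: myotubes were challenged with 10 µM simvastatin during compound exposure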
Active calls of the source: *; / = not tested or not shown.

SMILES	ASAP1 GAP inh	APOBEC3A inh	ARFGAP1 inhibitor	Mot1-301 SUMO	APOBEC3G inh	Statin myotox sup
C[C@H](CO)N1C[C@H](C)[C@H](CN(C)C(=O)Nc2ccccc2)Oc2ccc(NC(=O)Cc3ccccc3)cc2C1=O	/	/	/	/	/	18
O=C(Nc1nc(-c2ccccc2)cs1)c1ccc2c(c1)S(=O)(=O)c1ccccc1C2=O	0	-1	-14	4	-2	/
O=C(C[C@@H]1CC[C@H](NC(=O)c2ccc3c(c2)OCO3)[C@@H](CO)O1)NC1Cc2ccccc2C1	/	/	/	/	/	6
O=C(C1CCCCC1)N1C[C@@H]2[C@H](c3ccccc31)[C@H](CO)N2C(=O)c1ccccc1F	/	/	/	/	/	1
COc1ccc2c(Cl)c(-c3nnc(SCC(N)=O)n3C)sc2c1	-6	-9	-6	-6	-9	14
O=C(CN1C(=O)CCC1=O)NCC12CC3CC(CC(C3)C1)C2	2	6	0	-20	1	96*
COCCOc1cc(NC(=O)c2cccc(OC)c2)c(Cl)cc1Cl	2	0	-1	-3	-2	/
COc1ccc(N2Nc3n[nH]c(N)c3N2)cc1	1	-3	3	-5	3	106*
CC(NC(=O)c1ccccc1Cl)C(=O)NCc1cccs1 (stereo not given)	7	-3	3	/	8	10
CC(=O)Nc1ccc(S(=O)(=O)NNC(=O)c2cc3c4ccccc4n(C)c3s2)cc1	1	0	-9	/	0	193*
CN(C)c1ccnc(Oc2ccc(C(C)(C)C)cc2)c1C#N	5	-5	-6	356*	-5	-17
COc1cc(C2C(C#N)=C(C)NC3=C2C(=O)CC(C)(C)C3)ccc1OCCO (stereo not given)	-5	-2	4	-2	-6	/
Fc1ccc(CSc2ncnc3nc[nH]c23)cc1	-2	-3	10	-5	-11	158*
CCOCCn1c(N2CCN(c3ccc(OC)cc3)CC2)nc2c1c(=O)[nH]c(=O)n2C	9	-2	-7	-10	-5	103*
O=C(NNC(=O)c1cc(Br)c(Br)s1)c1csc(N2CCOCC2)n1	7	-2	0	347*	-8	/
CCNC(=O)[C@@H]1[C@@H](CO)[C@@H]2Cn3c(ccc(C4=CCCC4)c3=O)[C@@H]2N1C(=O)C1CC1	/	/	/	/	/	-5
CNC(=S)NNC(=O)c1sccc1OCc1ccc(Cl)cc1Cl	13	0	-5	/	-1	6
Cc1cccc(NC(=O)c2onc3c2CCCC3)c1C	-7	3	18	5	-5	73*
COCCC(=O)NC12CC3CC(CC(C3)C1)C2	5	2	6	-16	-6	-8
CN1C(=O)c2cc(NC(=O)c3ccc(F)c(F)c3)ccc2OC[C@H]2O[C@@H](CC(=O)Nc3ccc4c(c3)COC4)CC[C@@H]21	/	/	/	/	/	102*
CC(=O)N(C)C[C@H]1Oc2ncc(-c3ccccc3C)cc2C(=O)N([C@@H](C)CO)C[C@H]1C	/	/	/	/	/	6
Cc1ccc(NC(=O)c2cccc(OCc3c(C)noc3C)c2)cc1	-9	3	0	14	1	105*
COCCCNCCOCCSc1ccc(Cl)cc1	4	-2	-2	279*	-1	/
O=c1c2ccccc2ncn1Cc1nc2ccccc2s1	-8	-3	-3	-29	-4	114*
Cc1ccc(S(=O)(=O)Oc2ccc(/C=C(/NC(=O)c3ccccc3)C(=O)O)cc2)cc1	0	-3	12	700*	-10	/
